# The source made the active and inactive calls. The calls are words filed in the database; no cut-off is given here. Positions of bridges follow the written chain, without caps; N, C: chain ends. Non-standard residues stand in square brackets, D forms with d. Residues, ends and D or L forms follow the SMILES beside them. NMeW = CN[C@@H](Cc1c[nH]c2ccccc12)C(=O)O; 2Abz = Nc1ccccc1C(=O)O
# Columns and labels:
# Type in all cases: functional, cell-based
# A549 = experiment: Cytotoxicity against human A549 cells by SRB assay
# HeLa = experiment: Cytotoxicity against human HeLa cells by SRB assay
# SMMC-7721 = experiment: Cytotoxicity against human SMMC7721 cells by SRB assay
# HepG2 = experiment: Lipid-lowering activity in human HepG2 cells assessed as reduction in oleic acid-elicited intracellular lipid accumulation at 10 uM after 6 hrs by Oil Red O staining method
# Outline: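 HepG2 cells were kept in DMEM with 10% FBS and penicillin/streptomycin (100 μg/mL). At 70−80% confluence, cells were loaded with oleic acid (100 μM in DMEM) for 12 h. They were then exposed to test agent (10 μM) in DMEM/100 μM oleic acid for a further 6 h. Simvastatin served as positive control and DMEM/oleic acid as blank. Lipid was read by Oil Red O staining.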
SMILES,IC50 (A549),IC50 (HeLa),IC50 (SMMC-7721),Activity (HepG2)
CC(=O)N(C)[C@@H]1C(=O)N2CCC[C@H]2C(=O)Nc2ccccc2C(=O)n2cc(c3ccccc32)[C@H]1O,> 100 µM,> 100 µM,> 100 µM,Active
CC(=O)N(C)[C@H]1Cc2cn(c3ccccc23)C(=O)c2ccccc2NC(=O)[C@@H]2CCCN2C1=O (Ac-[NMeW]-Pro-[2Abz]; lactam 1-C),> 100 µM,> 100 µM,> 100 µM,–
CC(=O)N(C)[C@@H]1C(=O)N2CCC[C@H]2C(=O)Nc2ccccc2C(=O)n2cc(c3c(O)cccc32)[C@H]1O,> 100 µM,> 100 µM,> 100 µM,–
CC(=O)N[C@H]1Cc2cn(c3ccccc23)C(=O)c2ccccc2NC(=O)[C@@H]2CCCN2C1=O (Ac-Trp-Pro-[2Abz]; lactam 1-C),> 100 µM,> 100 µM,> 100 µM,–

# — ChEMBL document CHEMBL3351517, “Psychrophilins E-H and versicotide C, cyclic peptides from the marine-derived fungus Aspergillus versicolor ZLN-60” (J Nat Prod, 2014)
